Assay results from ChEMBL document CHEMBL1145781, “Synthesis and structure-activity relationships of 5-amino-6-fluoro-1-[(1R,2S)-2-fluorocyclopropan-1-yl]-8-methylquinolonecarboxylic acid antibacterials having fluorinated 7-[(3R)-3-(1-aminocyclopropan-1-yl)pyrrolidin-1-yl] substituents” (J Med Chem, 2003).
Values after ≈ are worked out from the molar mass of the structure shown.

Tests used:
[1] = system: Escherichia coli; assay: Antibacterial activity was determined against Escherichia coli NIHJ strain after incubation at 37 degrees C for 18 h; assay type: functional
[2] = system: Enterococcus faecalis; assay: Antibacterial activity was determined against Enterococcus faecalis ATCC 19433 strain after incubation at 37 degrees C for 18 h; assay type: functional; details: ATCC 19433, 18 h
[3] = system: Klebsiella pneumoniae; assay: Antibacterial activity was determined against Klebsiella pneumoniae type II strain after incubation at 37 degrees C for 18 h; assay type: functional
[4] = system: Pseudomonas aeruginosa; assay: Antibacterial activity was determined against Pseudomonas aeruginosa PAO1 strain after incubation at 37 degrees C for 18 h; assay type: functional
[5] = system: Staphylococcus epidermidis; assay: Antibacterial activity was determined against Staphylococcus epidermis 56500 strain after incubation at 37 degrees C for 18 h; assay type: functional
[6] = system: Staphylococcus aureus; assay: Antibacterial activity was determined against Staphylococcus aureus FDA 209-P strain after incubation at 37 degrees C for 18 h; assay type: functional
[7] = system: Streptococcus pyogenes; assay: Antibacterial activity was determined against Streptococcus pyogenes G-36 strain after incubation at 37 degrees C for 18 h; assay type: functional
[8] = system: Streptococcus pneumoniae; assay: Antibacterial activity was determined against Streptococcus pneumoniae J-24 strain after incubation at 37 degrees C for 18 h; assay type: functional
[9] = system: Streptococcus mitis; assay: Antibacterial activity was determined against Streptococcus mitis IID685 strain after incubation at 37 degrees C for 18 h; assay type: functional
[10] = system: Enterococcus sp.; assay: Antibacterial activity was determined against clinically isolated vancomycin-A resistant enterococci (VRE) strains (33 strains); assay type: functional
[11] = system: Enterococcus sp.; assay: Antibacterial activity was determined against clinically isolated vancomycin-B resistant enterococci (VRE) strains (10 strains); assay type: functional
[12] = system: Staphylococcus aureus; assay: Antibacterial activity was determined against clinically isolated Levofloxacin-methicillin resistant Staphylococcus aureus (LVFX-r MRSA) strains (74 strains); assay type: functional
[13] = system: Streptococcus pneumoniae; assay: Antibacterial activity was determined against clinically isolated penicillin resistant Streptococcus pneumoniae (PRSP) strains (50 strains); assay type: functional
[14] = Solubility was determined in water; assay type: physicochemical
[15] = Mortality was determined after 100 mg/kg dose administered intravenously to 5-week old male mice at a speed of 0.2 mL/min counted on day 7 for total 5 mice; assay type: ADME, organism-based; parameters: dose 100 mg/kg, route intravenous; details: mouse, in vivo, iv
In short: (§1)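 Male Slc:ddY mice, 5 weeks old. Compound dissolved in 0.1 N NaOH in saline at varied concentrations and given as a single IV injection at 0.2 mL/min, total volume 10 mL/kg body weight. Deaths counted on day 7 and reported as dead/tested.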

[16] = Mortality was determined after 150 mg/kg dose administered intravenously to 5-week old male mice at a speed of 0.2 mL/min counted on day 7 for total 2 mice; assay type: ADME, organism-based; parameters: dose 150 mg/kg, route intravenous; details: mouse, in vivo, iv; in short: as §1
[17] = Toxicity was determined as presence of micronucleated reticulocytes (MNRET) in blood at 24 and 48 hr after 100 mg/kg dose administered intravenously to 5-week old male mice; positive.; assay type: organism-based; parameters: dose 100 mg/kg, route intravenous; details: mouse, in vivo, iv
[18] = Toxicity was determined as presence of micronucleated reticulocytes (MNRET) in blood at 24 and 48 hr after 100 mg/kg dose administered intravenously to 5-week old male mice; negative.; assay type: organism-based; parameters: dose 100 mg/kg, route intravenous; details: mouse, in vivo, iv
[19] = Mortality was determined after 50 mg/kg dose administered intravenously to 5-week old male mice at a speed of 0.2 mL/min counted on day 7 for total 2 mice; assay type: ADME, organism-based; parameters: dose 50 mg/kg, route intravenous; details: mouse, in vivo, iv; in short: as §1
[20] = Mortality was determined after 100 mg/kg dose administered intravenously to 5-week old male mice at a speed of 0.2 mL/min counted on day 7 for total 2 mice; assay type: ADME, organism-based; parameters: dose 100 mg/kg, route intravenous; details: mouse, in vivo, iv; in short: as §1

Compound | MIC [1] [µg/mL] | MIC [2] [µg/mL] | MIC [3] [µg/mL] | MIC [4] [µg/mL] | MIC [5] [µg/mL] | MIC [6] [µg/mL] | MIC [7] [µg/mL] | MIC [8] [µg/mL] | MIC [9] [µg/mL] | Dead [16] | other results
COc1c(N2C[C@@H]3CCCN[C@@H]3C2)c(F)cc2c(=O)c(C(=O)O)cn(C3CC3)c12 [MOXIFLOXACIN] | ≤ 0.003 | 0.2 (≈ 0.498 µM) | 0.025 (≈ 0.0623 µM) | 0.2 (≈ 0.498 µM) | 0.1 (≈ 0.249 µM) | 0.013 (≈ 0.0324 µM) | 0.2 (≈ 0.498 µM) | 0.025 (≈ 0.0623 µM) | 0.1 (≈ 0.249 µM) |  | 
O=C(O)c1cn(C2CC2)c2cc(N3CCNCC3)c(F)cc2c1=O [CIPROFLOXACIN] | ≤ 0.003 | 0.78 (≈ 2.35 µM) | 0.025 (≈ 0.0754 µM) | 0.05 (≈ 0.151 µM) | 0.2 (≈ 0.604 µM) | 0.05 (≈ 0.151 µM) | 1.56 (≈ 4.71 µM) | 0.39 (≈ 1.18 µM) | 0.78 (≈ 2.35 µM) |  | 
CN[C@H](CC(C)C)C(=O)N[C@H]1C(=O)N[C@@H](CC(N)=O)C(=O)N[C@H]2C(=O)N[C@H]3C(=O)N[C@H](C(=O)N[C@H](C(=O)O)c4cc(O)cc(O)c4-c4cc3ccc4O)[C@H](O)c3ccc(c(Cl)c3)Oc3cc2cc(c3O[C@@H]2O[C@H](CO)[C@@H](O)[C@H](O)[C@H]2O[C@H]2C[C@](C)(N)[C@H](O)[C@H](C)O2)Oc2ccc(cc2Cl)[C@H]1O [VANCOMYCIN] |  |  |  |  |  |  |  |  |  |  | MIC50 [10]: > 128 µg/mL; MIC90 [10]: > 128 µg/mL; MIC50 [11]: > 128 µg/mL; MIC90 [11]: > 128 µg/mL; MIC50 [12]: 1 µg/mL (≈ 0.69 µM); MIC90 [12]: 2 µg/mL (≈ 1.38 µM); MIC50 [13]: 0.5 µg/mL (≈ 0.345 µM); MIC90 [13]: 0.5 µg/mL (≈ 0.345 µM)
Cc1c(N2CC[C@@H](C3(N)CC3)C2)c(F)c(N)c2c(=O)c(C(=O)O)cn([C@@H]3C[C@@H]3F)c12 | ≤ 0.003 | 0.013 (≈ 0.0311 µM) | 0.025 (≈ 0.0597 µM) | 0.1 (≈ 0.239 µM) | ≤ 0.003 | ≤ 0.003 | ≤ 0.003 | ≤ 0.003 | ≤ 0.003 | 2 | solubility [14]: 39 µg/mL (≈ 93.2 µM); Dead [15]: 0; Toxicity [17]: Toxic
Cc1c(N2C[C@H](C3(N)CC3)C(F)(F)C2)c(F)c(N)c2c(=O)c(C(=O)O)cn([C@@H]3C[C@@H]3F)c12 | ≤ 0.003 | 0.013 (≈ 0.0286 µM) | 0.013 (≈ 0.0286 µM) | 0.2 (≈ 0.44 µM) | ≤ 0.003 | ≤ 0.003 | ≤ 0.003 | ≤ 0.003 | ≤ 0.003 | 2 | Dead [15]: 1; Toxicity [18]: Non-toxic
COc1c(N2CCNC(C)C2)c(F)cc2c(=O)c(C(=O)O)cn(C3CC3)c12 (stereo not given) [GATIFLOXACIN] | 0.006 (≈ 0.016 µM) | 0.39 (≈ 1.04 µM) | 0.05 (≈ 0.133 µM) | 0.39 (≈ 1.04 µM) | 0.2 (≈ 0.533 µM) | 0.05 (≈ 0.133 µM) | 0.39 (≈ 1.04 µM) | 0.2 (≈ 0.533 µM) | 0.2 (≈ 0.533 µM) |  | MIC50 [10]: 16 µg/mL (≈ 42.6 µM); MIC90 [10]: 32 µg/mL (≈ 85.2 µM); MIC50 [11]: 2 µg/mL (≈ 5.33 µM); MIC90 [11]: 16 µg/mL (≈ 42.6 µM); MIC50 [12]: 4 µg/mL (≈ 10.7 µM); MIC90 [12]: 32 µg/mL (≈ 85.2 µM); MIC50 [13]: 0.25 µg/mL (≈ 0.666 µM); MIC90 [13]: 0.25 µg/mL (≈ 0.666 µM)
Cc1c(N2CC[C@@H](CN)C2)c(F)c(N)c2c(=O)c(C(=O)O)cn(C3C[C@@H]3F)c12 (single isomer, unassigned) | 0.013 (≈ 0.0331 µM) | 0.025 (≈ 0.0637 µM) | 0.1 (≈ 0.255 µM) | 0.1 (≈ 0.255 µM) | 0.006 (≈ 0.0153 µM) | ≤ 0.003 | 0.013 (≈ 0.0331 µM) | 0.013 (≈ 0.0331 µM) | 0.006 (≈ 0.0153 µM) | 2 | solubility [14]: 404 µg/mL (≈ 1030 µM); Dead [19]: 2; Dead [20]: 2
N[C@@H]1[C@H]2CN(c3nc4c(cc3F)c(=O)c(C(=O)O)cn4-c3ccc(F)cc3F)C[C@@H]12 [TROVAFLOXACIN] | ≤ 0.003 | 0.2 (≈ 0.48 µM) | 0.025 (≈ 0.06 µM) | 0.2 (≈ 0.48 µM) | 0.05 (≈ 0.12 µM) | 0.013 (≈ 0.0312 µM) | 0.2 (≈ 0.48 µM) | 0.05 (≈ 0.12 µM) | 0.1 (≈ 0.24 µM) |  | 
